Series [1] in a line: Inhibition of wild-type HIV-1 3B reverse transcriptase infected in human MT4 cells assessed as reduction in virus-induced cytopathic effect after 5 days by MTT assay. Conditions: Human immunodeficiency virus 1, 3B, MT4, 120 h. The series is classed as cell-based. On the technique in general: Damage to the host cells serves as the signal in cytopathic effect assays.
Series [2] can be described thus: Inhibition of rilpivirine-resistant HIV1 NL4-3 reverse transcriptase E138K/M184I double mutant infected in human TZM-b1 cells after 2 days by bright Glo-luciferase reporter gene assay. The series is classed as cell-based. Conditions: Human immunodeficiency virus 1, NL4-3, TZM-b1, 48 h. In a few lines: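 TZM-bl cells infected with NL4-3 variant carrying E138K or E138K+M184I RT mutations; EC50 from luciferase reporter gene expression. Test compounds up to 100 ng/mL highest concentration; at least three experiments (n = 3). Run in parallel with wild-type NL4-3 and reference drug.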
(In general: A reporter such as luciferase makes a cellular process visible.)

Series [3] in a line: Inhibition of wild type HIV1 NL4-3 reverse transcriptase infected in human TZM-b1 cells after 2 days by bright Glo-luciferase reporter gene assay. Conditions: Human immunodeficiency virus 1, NL4-3, TZM-b1, 48 h. It is filed as cell-based. In a few lines:
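Anti-HIV activity against HIV-1 NL4-3 replication in TZM-bl cells, read out by luciferase gene expression. EC50 values from at least three experiments (n = 3). Top test concentration 100 ng/mL for the newly made series.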

The test system of series [4] is Liver. Briefly: (§1) Half life in human liver microsomes at 1 uM pretreated up to 45 mins followed by NADPH addition by LC/MS/MS analysis. Conditions: microsomes, 1 µM. It is filed as ADME, microsome. An outline of the steps: (§2)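 Remaining parent was quantified by LC/MS/MS at several time points to give t1/2 (min). Data from at least two experiments in parallel.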
Background: Microsomes from liver hold many membrane-bound enzymes, among them those of drug oxidation.

The nature of series [5]: Octanol-water partition coefficient, log P of the compound at pH 7.4 after 24 hrs by HPLC method. Conditions: pH 7.4, 24 h. It is filed as physicochemical.
Series [6] relates to Liver. Briefly: (§3) Half life in human liver S9 fractions at 1 uM measured pretreated up to 45 mins followed by NADPH addition by LC/MS/MS analysis. It is filed as ADME, tissue-based. Conditions: s9, 1 µM. In a few lines:
as §2

Series [7] is described as follows: Aqueous solubility of the compound in phosphate buffer at pH 7.4 after 4 hrs by HPLC-UV analysis. The series is classed as physicochemical. An outline of the steps:
(§4)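 Aqueous solubility measured by HPLC at pH 2.0 and at pH 7.4.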

Another series has as its system TZM. In words: (§5) Cytotoxicity against human TZM-bl cells infected with HIV1 NL4-3. It is filed as cell-based. Conditions: tzm.
A short description of series [8]: Aqueous solubility of the compound in 0.01 M HCl at pH 2 after 4 hrs by HPLC-UV analysis. The series is classed as physicochemical. In a few lines:
as §4

For a further series, the system named is Plasma. In words: (§6) Half life in human plasma at 10 ug/ml by LC/MS/MS analysis. The series is classed as ADME, cell-free.
Series [9] relates to Human immunodeficiency virus. Briefly: Fold resistance, ratio of EC50 for rilpivirine-resistant HIV1 NL4-3 reverse transcriptase E138K/M184I double mutant to EC50 for wild type HIV1 NL4-3 reverse transcriptase. An outline of the steps: (§7)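 Fold change calculated as EC50 against the resistant NL4-3 variant (E138K or E138K+M184I) divided by EC50 against wild-type NL4-3, both measured in parallel in TZM-bl cells by luciferase reporter expression.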

The test system of series [10] is Human immunodeficiency virus 1. Briefly: Fold resistance, ratio of EC50 for rilpivirine-resistant HIV1 NL4-3 reverse transcriptase E138K mutant to EC50 for wild type HIV1 NL4-3 reverse transcriptase. In a few lines:
as §7

The nature of series [11]: as §1. To be noted: liver microsomes. The series is classed as ADME, microsome. In a few lines: as §2
The nature of series [12]: as §3. To be noted: liver S9 fraction. The series is classed as ADME, tissue-based. An outline of the steps:
as §2

Series [13] can be described thus: as §5. The series is classed as cell-based. Conditions: TZM-bl cells infected with HIV1 NL4-3.
A short description of series [14]: as §6. The series is classed as ADME, cell-free.

Data on ten molecules can be found in ChEMBL document CHEMBL4020747, “Drug-like property-driven optimization of 4-substituted 1,5-diarylanilines as potent HIV-1 non-nucleoside reverse transcriptase inhibitors against rilpivirine-resistant mutant virus” (Bioorg Med Chem Lett, 2017).

In brackets after ≈: the same amount, converted by molar mass.

For `Cc1cc(C#N)cc(C)c1Oc1nc(Nc2ccc(C#N)cc2)nc(N)c1Br` [ETRAVIRINE], the EC50 in series [1] is more than 0.0015 µM.

For the molecule `COCCOC(=O)c1cc(N)c(Nc2ccc(C#N)cc2)cc1Oc1c(C)cc(/C=C/C#N)cc1C`, the EC50 in series [2] came out at 0.00954 µM; in series [3] it was 0.00152 µM. In addition, the results for the t1/2 in the series on Liver [4], in the series on Liver [6] and in the series on Plasma were 0.317 h, 0.158 h and 62 h, respectively. The same molecule had a logP in series [5] of more than 5. Besides, the solubility at 4 h in [7] stood at 0.77 µg/mL (≈ 1.6 µM); in series [8] it was 1.64 µg/mL (≈ 3.4 µM). The same molecule yielded a CC50 with TZM of more than 0.207 µM. Moreover, the Ratio EC50 in series [9] was 6.3; in series [10], 2.9.

Take `Cc1cc(/C=C/C#N)cc(C)c1Oc1cc(Nc2ccc(C#N)cc2)c(N)cc1C(N)=O`: the t1/2 in the series on Liver [4] stood at 1.5 h; in the series with Liver [6], 1.8 h; in the series with Plasma it was 65 h. Moreover, the logP in series [5] worked out at 3.53.

On to `Cc1cc(/C=C/C#N)cc(C)c1Oc1cc(Nc2ccc(C#N)cc2)c(N)cc1C(=O)N1CC1`, for which the EC50 in series [2] was found to be 0.0167 µM; in series [3], 0.00333 µM. The results for the t1/2 in the series with Liver [4], in the series on Liver [6] and in the series on Plasma were 2.63 h, 1.83 h and 12 h, respectively. This molecule also came in with a logP in series [5] of 2.21. Further, the solubility at 4 h amounted to 1.2 µg/mL (≈ 2.67 µM) in [7] and 94.2 µg/mL (≈ 210 µM) in series [8]. In addition, the CC50 in the series on TZM was more than 0.223 µM. Besides, the values for the Ratio EC50 in series [9] and in series [10] were 5 and 2.6, respectively.

`Cc1cc(/C=C/C#N)cc(C)c1Oc1cc(Nc2ccc(C#N)cc2)c(N)cc1C(=O)NCCCO` returned an EC50 in [3] of 0.0249 µM. In [5], this molecule had a logP of 3.22. In addition, the results for the solubility at 4 h in series [7] and in series [8] were 1.01 µg/mL (≈ 2.1 µM) and 19.9 µg/mL (≈ 41.3 µM), respectively. Also, the CC50 in the series with TZM is more than 0.208 µM. Moreover, the Ratio EC50 in series [10] was determined as 0.9.

Consider `Cc1cc(/C=C/C#N)cc(C)c1Oc1cc(Nc2ccc(C#N)cc2)c(N)cc1C(=O)N1CC(F)(F)C1`, for which, in [3], a half-maximal effect (EC50) was put at 0.0134 µM. Moreover, the half-life at 1 µM in series [11] and in [12] was 0.233 h each time. For the same molecule, in [5], the logP was determined as 3.58. The solubility at 4 h in series [7] was determined as 6.59 µg/mL (≈ 13.2 µM); in series [8] it was 57.6 µg/mL (≈ 115 µM). This molecule showed a CC50 in series [13] of more than 0.2 µM. This molecule also gave a half-life at 10 ug/ml in series [14] of 57 h.

For `Cc1cc(/C=C/C#N)cc(C)c1Oc1cc(Nc2ccc(C#N)cc2)c(N)cc1C(=O)NCCCl`, the concentration for a half-maximal effect (EC50) was found to be 0.0173 µM in series [2] and 0.00329 µM in series [3]. For the same molecule, the t1/2 with Liver [4] worked out at 1.02 h; with Liver [6], 1.23 h; in the series on Plasma, 8 h. Also, the logP in series [5] is recorded as more than 5. The solubility at 4 h in series [7] is 1.59 µg/mL (≈ 3.27 µM); in series [8], 9.53 µg/mL (≈ 19.6 µM). This molecule also came in with a CC50 with TZM of more than 0.206 µM. The Ratio EC50 in [9] was 5.2; in [10], 2.6.

The molecule `Cc1cc(/C=C/C#N)cc(C)c1Oc1cc(Nc2ccc(C#N)cc2)c(N)cc1C(=O)NN` showed an EC50 in series [3] of 0.0116 µM. In addition, the t1/2 is 0.6 h in the series with Liver [4], 0.65 h in the series on Liver [6] and 8 h in the series on Plasma. For the same molecule, in series [5], the logP came out at 2.31. For the same molecule, the solubility at 4 h in series [7] worked out at 2.4 µg/mL (≈ 5.47 µM); in series [8] it was 89.6 µg/mL (≈ 204 µM). The molecule further gave a CC50 with TZM of more than 0.228 µM.

On to `Cc1cc(/C=C/C#N)cc(C)c1Nc1ccnc(Nc2ccc(C#N)cc2)n1` [RILPIVIRINE], for which the EC50 in series [2] worked out at 0.00238 µM; in series [3], 0.00044 µM. Also, the t1/2 in the series with Liver [4] turned out to be 1.8 h; in the series on Liver [6], 1.7 h; in the series on Plasma it was 92 h. This molecule had a logP in [5] of more than 5. The molecule also gave a CC50 with TZM of more than 0.273 µM.

`Cc1cc(/C=C/C#N)cc(C)c1Oc1cc(Nc2ccc(C#N)cc2)c(N)cc1C(=O)OCCC#N`: the EC50 in series [2] is 0.00461 µM; in series [3] it was 0.00111 µM. The t1/2 in the series on Liver [4] amounted to 0.283 h; with Liver [6], 0.2 h; in the series with Plasma, 32 h. Also, the logP in [5] is listed as more than 5. Further, the solubility at 4 h amounted to 0.36 µg/mL (≈ 0.754 µM) in series [7] and 0.94 µg/mL (≈ 1.97 µM) in [8]. Besides, in the series with TZM, the CC50 was more than 0.21 µM. Also, the Ratio EC50 is 4.1 in [9] and 2.4 in [10].

The term EC50 denotes the concentration needed to bring the measured effect to its halfway point. As a reminder, the logP is a log measure of how a compound divides between an organic and an aqueous phase. The term solubility denotes how much of the substance goes into solution per volume. A low value points to a poorly soluble substance. By CC50 is commonly meant the concentration that lowers cell viability or growth by half. Lower therefore signals greater toxicity to the cells. One may read the half-life as how long it takes for the measured level to halve.
